Tests used:
[1] = biological target: T1, Fatty-acid amide hydrolase 1 (Rattus norvegicus, UniProt P97612); assay: Inhibition of FAAH in rat brain homogenates pre-incubated for 10 mins before addition of [3H]anandamide and [3H]AEA substrates for 30 mins by liquid scintillation counting; assay type: tissue-based
T1 sequence (P97612 whole entry): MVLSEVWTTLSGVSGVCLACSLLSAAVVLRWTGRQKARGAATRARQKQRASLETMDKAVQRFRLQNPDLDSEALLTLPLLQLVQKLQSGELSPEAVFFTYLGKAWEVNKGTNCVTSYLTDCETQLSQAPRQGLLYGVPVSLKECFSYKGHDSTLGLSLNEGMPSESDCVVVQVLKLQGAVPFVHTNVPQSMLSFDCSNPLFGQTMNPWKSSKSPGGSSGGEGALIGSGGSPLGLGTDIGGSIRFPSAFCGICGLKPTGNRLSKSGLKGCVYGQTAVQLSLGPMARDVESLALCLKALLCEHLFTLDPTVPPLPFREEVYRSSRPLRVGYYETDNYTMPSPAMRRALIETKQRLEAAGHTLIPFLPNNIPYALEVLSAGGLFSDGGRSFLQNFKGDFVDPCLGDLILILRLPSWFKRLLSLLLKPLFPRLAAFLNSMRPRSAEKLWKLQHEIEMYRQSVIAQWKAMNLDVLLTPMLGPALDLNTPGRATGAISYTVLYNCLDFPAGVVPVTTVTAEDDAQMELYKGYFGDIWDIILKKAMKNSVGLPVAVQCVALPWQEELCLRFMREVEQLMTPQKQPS
Summary of the method: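 Rat whole-brain homogenate (50 ug protein/sample) in 50 mM TRIS pH 7.4, 0.05 % fatty acid free BSA; inhibitor pre-incubated 10 min, then 1 uM unlabelled AEA plus 0.6 nM [3H]-AEA added for 30 min at 37°C. Stopped with cold 1:1 CHCl3/MeOH; aqueous phase counted.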

[2] = biological target: T2, Prostaglandin G/H synthase 1 (Ovis aries, UniProt P05979); assay: Inhibition of ovine COX1 pre-incubated for 10 mins before arachidonic acid substrate addition by enzyme immunoassay
T2 sequence (P05979 whole entry): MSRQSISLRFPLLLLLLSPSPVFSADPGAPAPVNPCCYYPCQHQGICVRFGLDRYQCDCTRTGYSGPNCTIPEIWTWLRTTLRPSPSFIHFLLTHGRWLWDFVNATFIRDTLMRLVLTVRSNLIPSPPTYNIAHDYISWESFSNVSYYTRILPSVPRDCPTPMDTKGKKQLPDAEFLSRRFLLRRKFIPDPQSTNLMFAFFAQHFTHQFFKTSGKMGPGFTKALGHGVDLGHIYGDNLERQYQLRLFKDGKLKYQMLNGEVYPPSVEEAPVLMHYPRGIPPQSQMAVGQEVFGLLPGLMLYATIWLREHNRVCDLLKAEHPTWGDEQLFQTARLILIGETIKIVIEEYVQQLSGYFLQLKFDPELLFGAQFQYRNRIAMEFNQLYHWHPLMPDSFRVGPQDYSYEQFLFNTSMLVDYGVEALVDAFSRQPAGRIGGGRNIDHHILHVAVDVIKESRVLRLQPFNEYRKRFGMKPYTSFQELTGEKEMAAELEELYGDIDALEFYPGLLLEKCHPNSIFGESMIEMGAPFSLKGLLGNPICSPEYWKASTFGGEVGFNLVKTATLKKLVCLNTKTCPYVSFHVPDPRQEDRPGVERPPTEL
Summary of the method: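 Ovine COX-1 pre-incubated with inhibitor for 10 min at 37 °C, then 5 μM arachidonic acid for 2 min at 37 °C. Stopped with HCl; PGH2 reduced to PGF2α with SnCl2 and measured by competitive EIA (PG antibody, PG-acetylcholinesterase conjugate), absorbance at 412 nm.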

[3] = biological target: T3, Prostaglandin G/H synthase 2 (Homo sapiens, UniProt P35354); assay: Inhibition of human COX2 pre-incubated for 10 mins before substrate addition by enzyme immunoassay
T3 sequence (P35354 whole entry): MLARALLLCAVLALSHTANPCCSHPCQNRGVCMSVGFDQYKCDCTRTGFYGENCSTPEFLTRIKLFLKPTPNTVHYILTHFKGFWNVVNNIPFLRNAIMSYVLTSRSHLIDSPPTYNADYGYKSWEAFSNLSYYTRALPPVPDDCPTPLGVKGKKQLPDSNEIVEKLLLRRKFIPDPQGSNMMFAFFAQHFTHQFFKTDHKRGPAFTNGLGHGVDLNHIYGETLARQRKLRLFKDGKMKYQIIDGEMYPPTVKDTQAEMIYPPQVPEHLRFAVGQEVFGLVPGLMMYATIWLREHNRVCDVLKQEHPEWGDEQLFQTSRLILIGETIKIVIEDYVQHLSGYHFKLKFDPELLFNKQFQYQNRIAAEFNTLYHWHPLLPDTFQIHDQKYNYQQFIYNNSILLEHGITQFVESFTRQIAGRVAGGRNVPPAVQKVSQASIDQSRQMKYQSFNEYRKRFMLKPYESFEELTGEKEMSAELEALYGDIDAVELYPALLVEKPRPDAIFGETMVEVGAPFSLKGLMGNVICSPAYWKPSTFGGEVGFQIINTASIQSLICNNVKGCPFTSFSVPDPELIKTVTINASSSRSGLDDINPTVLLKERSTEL

| SMILES | IC50 ([1]; read-out: IC50) [µM] | IC50 [2] [µM] | IC50 [3] [µM] | IC50 [1] |
| --- | --- | --- | --- | --- |
| CC(C(=O)O)c1ccc2c3cc(Cl)ccc3n(C(=O)c3cocn3)c2c1 (racemic) | 84.8 | 30 | 27.8 | – |
| C[C@H](C(=O)O)c1ccc2c3cc(Cl)ccc3n(C(=O)c3ccc(Cl)cc3)c2c1 | > 100 | 45 | 46.5 | – |
| CCCCCCS(=O)(=O)n1c2ccc(Cl)cc2c2ccc(C(C)C(=O)O)cc21 (racemic) | 50.3 | > 100 | > 100 | – |
| CC(C(=O)O)c1ccc2c3cc(Cl)ccc3n(C(=O)c3ccccc3Cl)c2c1 (racemic) | 59.6 | > 100 | > 100 | – |
| CC(C(=O)O)c1ccc2c3cc(Cl)ccc3n(C(=O)Nc3ccc(Cl)cc3)c2c1 (racemic) | 102 | 41.3 | > 100 | – |
| CC(C)Cc1ccc(C(C)C(=O)O)cc1 (stereo unspecified) [IBUPROFEN] | – | – | – | Not Active |
| CCCCCCN(C)C(=O)n1c2ccc(Cl)cc2c2ccc(C(C)C(=O)O)cc21 (racemic) | > 100 | > 100 | > 100 | – |
| CNC(=O)n1c2ccc(Cl)cc2c2ccc(C(C)C(=O)O)cc21 (racemic) | > 100 | > 100 | > 100 | – |
| CCCCNC(=O)n1c2ccc(Cl)cc2c2ccc(C(C)C(=O)O)cc21 (racemic) | > 100 | > 100 | > 100 | – |
| CC(=O)n1c2ccc(Cl)cc2c2ccc(C(C)C(=O)O)cc21 (racemic) | > 100 | > 100 | > 100 | – |
| CC(C(=O)NCCO)c1ccc2c(c1)[nH]c1ccc(Cl)cc12 (racemic) | > 100 | > 100 | > 100 | – |
| CC(C(=O)O)c1ccc2c(c1)[nH]c1ccc(Cl)cc12 (racemic) [CARPROFEN] | – | 22.3 | – | – |
| COc1ccc(Cn2c3ccc(Cl)cc3c3ccc(C(C)C(=O)O)cc32)cc1 (racemic) | 8.4 | > 100 | > 100 | – |
| CC(C(=O)O)c1ccc2c3cc(Cl)ccc3n(C(=O)c3ccc(F)cc3)c2c1 (racemic) | 30.9 | > 100 | > 100 | – |
| C[C@@H](C(=O)O)c1ccc2c3cc(Cl)ccc3n(C(=O)c3ccc(Cl)cc3)c2c1 | 14.9 | > 100 | > 100 | – |
| CC(C(=O)O)c1ccc2c3cc(Cl)ccc3n(C(=O)c3cscn3)c2c1 (racemic) | > 100 | > 100 | > 100 | – |
| CC(C(=O)O)c1ccc2c3cc(Cl)ccc3n(C(=O)c3ccccc3)c2c1 (racemic) | 25.4 | > 100 | > 100 | – |
| CC(C(=O)O)c1ccc2c3cc(Cl)ccc3n(S(=O)(=O)c3ccc(Cl)cc3)c2c1 (racemic) | 4.8 | > 100 | > 100 | – |
| C[C@H](C(=O)O)c1ccc2c3cc(Cl)ccc3n(C(=O)c3cocn3)c2c1 | > 100 | 4.1 | 2.5 | – |
| CCCCCCCCNC(=O)n1c2ccc(Cl)cc2c2ccc(C(C)C(=O)O)cc21 (racemic) | 26.8 | 15.4 | > 100 | – |
